The record followed here is ChEMBL document CHEMBL1128333, “Derivatives of cis-2-amino-8-hydroxy-1-methyltetralin: mixed 5-HT1A-receptor agonists and dopamine D2-receptor antagonists” (J Med Chem, 1995).

Test [1] addresses T1, 5-hydroxytryptamine receptor 1A (Rattus norvegicus, UniProt P19327).
T1 sequence (P19327 whole entry): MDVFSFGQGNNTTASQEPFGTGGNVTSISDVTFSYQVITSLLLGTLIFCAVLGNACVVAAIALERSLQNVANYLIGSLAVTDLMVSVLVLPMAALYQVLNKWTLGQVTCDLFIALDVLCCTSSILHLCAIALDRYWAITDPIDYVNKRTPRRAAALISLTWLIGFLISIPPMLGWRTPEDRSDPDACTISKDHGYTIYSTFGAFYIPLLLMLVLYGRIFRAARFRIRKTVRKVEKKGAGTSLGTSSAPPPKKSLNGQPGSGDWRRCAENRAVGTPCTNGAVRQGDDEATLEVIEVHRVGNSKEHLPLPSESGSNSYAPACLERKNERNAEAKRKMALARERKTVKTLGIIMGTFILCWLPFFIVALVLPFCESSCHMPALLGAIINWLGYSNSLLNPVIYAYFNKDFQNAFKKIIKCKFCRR
The test can be described thus: Binding affinity for 5-hydroxytryptamine 1A receptor in rat brain tissue using [3H]8-OH-DPAT as radioligand. It counts as tissue-based. In short, it runs like this: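 Membranes from male Sprague–Dawley rat cortex plus hippocampus, homogenized in 50 mM Tris-HCl with 4.0 mM CaCl2 and 5.7 mM ascorbic acid, pH 7.5, and preincubated 10 min at 37 °C with 10 μM pargyline. Assay used 5 mg/mL tissue and 2 nM [3H]-8-OH-DPAT, 10 min at 37 °C. Nonspecific binding was defined with 10 μM 5-HT. Bound ligand was separated on GF/B filters and counted; data were fitted by nonlinear regression.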

For test [2], the system named is Rattus norvegicus. The test can be described thus: Cage leaving response was studied in rats after subcutaneous administration of 32 uM/Kg of compound; 4/5. In kind it is functional.
Test [3] concerns Rattus norvegicus. The test can be described thus: Change in body temperature in rats after subcutaneous administration. It counts as functional. An outline of the steps:
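Rectal temperature was taken with an electrical thermometer, probe inserted 3.5 cm, before and 30 min after sc injection in 0.9% NaCl. Values are the change from the preinjection reading, analysed by Tukey HSD versus saline-treated rats. Male Sprague–Dawley rats, 260–310 g.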

For test [4], the species on record is Rattus norvegicus. The test can be described thus: 5-HIAA (5-Hydroxyindoleacetic acid) content of rat hippocampus reflecting 5-HT metabolism and turnover. In kind it is functional. More on the design: concentration or dose not given beside the values. In short, it runs like this: (§1)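 Male Sprague–Dawley rats (260–310 g) received compound sc in 0.9% NaCl; saline controls. Rats were decapitated 35–45 min post-injection, and hippocampus and striatum were dissected and frozen. Tissue was homogenized in 0.1 M perchloric acid with α-methyl-5-hydroxytryptophan as internal standard, centrifuged and filtered, then analysed by HPLC-EC at 0.85 V (mobile phase pH 2.69, 35 °C). Values are percent of control, mean ± SEM.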

Test [5] is filed under the species Rattus norvegicus. The test can be described thus: 5-HT content of rat hippocampus reflecting 5-HT metabolism and turnover. It counts as functional. Details: concentration or dose not given beside the values. An outline of the steps:
as §1

Test [6] is filed under the species Rattus norvegicus. The test can be described thus: DA (dopamine) content of rat striatum reflecting DA metabolism and turnover. It counts as functional. In short, it runs like this:
as §1

The species named for test [7] is Rattus norvegicus. The test can be described thus: DOPAC (3,4-dihydroxyphenylacetic acid) content of rat striatum reflecting DA metabolism and turnover. It counts as functional. Details: concentration or dose not given beside the values. An outline of the steps: as §1
The species entered for test [8] is Rattus norvegicus. The test can be described thus: HVA (Homovanillic acid)content of rat striatum reflecting DA metabolism and turnover. It counts as functional. More on the design: concentration or dose not given beside the values.
Test [9] concerns Rattus norvegicus. The test can be described thus: Flat body posture behavior was studied in rats after subcutaneous administration of 32 uM/Kg of compound; 0/5. It counts as functional.
The test system of test [10] is Rattus norvegicus. The test can be described thus: Forepaw treading (FPT) behavior was studied in rats after subcutaneous administration of 32 uM/Kg of compound; 0/5. It counts as functional.
For test [11], the species on record is Rattus norvegicus. The test can be described thus: Ratio of serotonin turnover (5HIAA to 5-HT) in rat brain hippocampus compared to control. It counts as functional. An outline of the steps:
as §1

The species entered for test [12] is Rattus norvegicus. The test can be described thus: Ratio of turnover (DOPAC to DA) in rat brain striatum compared to control. In kind it is functional. In short, it runs like this: as §1
The next test has as its target D(2) dopamine receptor (Homo sapiens, UniProt P14416). The test can be described thus: In vitro binding affinity towards human Dopamine receptor D2A was determined in mouse fibroblast LtK cells using [3H]raclopride. In kind it is cell-based. In short, it runs like this: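 Membranes from Ltk− mouse fibroblasts stably expressing human D2A receptors, at 80–100 pM receptor. Buffer was 50 mM Tris-HCl, 120 mM NaCl, 5 mM KCl, 1.5 mM CaCl2, 4 mM MgCl2, 1 mM EDTA, pH 7.4. Incubation with [3H]raclopride was 60 min at 22 °C, in duplicate, with 1 μM (+)-butaclamol for nonspecific binding. Bound ligand was separated on GF/B filters; data were fitted by nonlinear regression.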

D(2) dopamine receptor, sequence (P14416 whole entry): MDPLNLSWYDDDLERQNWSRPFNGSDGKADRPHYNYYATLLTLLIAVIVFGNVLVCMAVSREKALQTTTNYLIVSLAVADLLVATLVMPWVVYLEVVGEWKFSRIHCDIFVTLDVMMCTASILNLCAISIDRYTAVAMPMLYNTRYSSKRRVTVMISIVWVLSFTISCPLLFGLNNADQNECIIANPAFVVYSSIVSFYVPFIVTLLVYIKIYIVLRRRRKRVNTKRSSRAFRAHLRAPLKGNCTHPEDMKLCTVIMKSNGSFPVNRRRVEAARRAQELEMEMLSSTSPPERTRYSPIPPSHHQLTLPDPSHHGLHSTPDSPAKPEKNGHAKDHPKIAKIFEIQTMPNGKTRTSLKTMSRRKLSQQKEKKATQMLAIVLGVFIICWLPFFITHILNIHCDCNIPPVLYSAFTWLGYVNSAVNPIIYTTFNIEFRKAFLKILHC

Broadly, the Ki is a dissociation constant, usually derived from enzyme kinetics or from competition with a known ligand. Compound `CCCN(CCC)[C@@H]1CCc2cccc(C(=O)c3ccccc3)c2[C@@H]1C` registered a Ki in test [1] of 2.6 nM. The same compound displayed a Cage leaving with Rattus norvegicus [2] of 4. In the test with Rattus norvegicus [3], the “Change of body temperature” value came to 0.1 °C. Moreover, the Control is reported as 92% in the test listed under Rattus norvegicus [4]; 101% in the test filed under Rattus norvegicus [5]; 105% in the test filed under Rattus norvegicus [6]; 117% in the test filed under Rattus norvegicus [7]; 111% in the test filed under Rattus norvegicus [8]. Besides, the FBP in the test with Rattus norvegicus [9] was determined as 0. The same compound displayed an FPT in the test with Rattus norvegicus [10] of 0. Besides, the Ratio turned out to be 89 in the test filed under Rattus norvegicus [11] and 110 in the test listed under Rattus norvegicus [12].
`CCCN(CCC)[C@H]1CCc2cccc(C(=O)c3ccccc3)c2[C@H]1C` yielded a Cage leaving with Rattus norvegicus [2] of 4. For the same compound, the “Change of body temperature” value in the test on Rattus norvegicus [3] stood at 0 °C. Also, the Control in the test listed under Rattus norvegicus [4] was 114%; in the test filed under Rattus norvegicus [5], 93%; in the test listed under Rattus norvegicus [6], 102%; in the test filed under Rattus norvegicus [7] it was 112%; in the test listed under Rattus norvegicus [8], 97%. Also, in the test on Rattus norvegicus [9], the FBP stood at 0. In addition, the FPT with Rattus norvegicus [10] amounted to 0. Further, the Ratio in the test filed under Rattus norvegicus [11] was determined as 123; in the test filed under Rattus norvegicus [12], 109.
Regarding `CCCN(C(C)C)[C@H]1CCc2cccc(O)c2[C@H]1C`, the Cage leaving with Rattus norvegicus [2] is 4. Besides, the “Change of body temperature” value in the test on Rattus norvegicus [3] is -0.1 °C. Also, the Control in the test listed under Rattus norvegicus [4] came to 79%; in the test filed under Rattus norvegicus [5] it was 97%; in the test filed under Rattus norvegicus [6], 110%; in the test filed under Rattus norvegicus [7], 86%; in the test listed under Rattus norvegicus [8] it was 100%. Moreover, in the test on Rattus norvegicus [9], the FBP is given as 0. This compound also returned an FPT in the test on Rattus norvegicus [10] of 0. Also, the results for the Ratio in the test filed under Rattus norvegicus [11] and in the test listed under Rattus norvegicus [12] were 80 and 77, respectively.
Consider `CCCN(C(C)C)[C@@H]1CCc2cccc(O)c2[C@@H]1C`, for which the Ki in [1] was 81 nM; on D(2) dopamine receptor, 614 nM. The compound also showed a Cage leaving in the test with Rattus norvegicus [2] of 4. In the test on Rattus norvegicus [3], the “Change of body temperature” value was -0.3 °C. Besides, the Control in the test filed under Rattus norvegicus [4] came out at 93%; in the test filed under Rattus norvegicus [5], 96%; in the test listed under Rattus norvegicus [6], 74%; in the test filed under Rattus norvegicus [7], 116%; in the test listed under Rattus norvegicus [8], 225%. In the test on Rattus norvegicus [9], this compound had an FBP of 0. Besides, the FPT in the test on Rattus norvegicus [10] turned out to be 0. The Ratio in the test filed under Rattus norvegicus [11] was found to be 97; in the test listed under Rattus norvegicus [12] it was 155.
With `CCCN(CCC)[C@@H]1CCc2cccc(OS(=O)(=O)C(F)(F)F)c2[C@@H]1C`, the Ki in test [1] was 6.7 nM; on D(2) dopamine receptor it was 124 nM. This compound gave a Cage leaving in the test on Rattus norvegicus [2] of 4. Besides, the “Change of body temperature” value with Rattus norvegicus [3] came out at 0 °C. Moreover, the Control in the test listed under Rattus norvegicus [4] is on record as 87%; in the test listed under Rattus norvegicus [5], 105%; in the test listed under Rattus norvegicus [6] it was 108%; in the test listed under Rattus norvegicus [7] it was 105%; in the test filed under Rattus norvegicus [8] it was 102%. The FBP with Rattus norvegicus [9] was 0. In the test with Rattus norvegicus [10], the FPT was 0. For the same compound, the Ratio in the test filed under Rattus norvegicus [11] is on record as 82; in the test listed under Rattus norvegicus [12], 97.
Turning to `CCCN(CCC)[C@H]1CCc2cccc(C(=O)NC(C)C)c2[C@H]1C`, the Ki in test [1] is over 1000 nM. Moreover, in the test with Rattus norvegicus [2], the Cage leaving came to 4. The “Change of body temperature” value in the test on Rattus norvegicus [3] was 0 °C. Also, the Control in the test filed under Rattus norvegicus [4] is on record as 97%; in the test listed under Rattus norvegicus [5], 104%; in the test filed under Rattus norvegicus [6], 82%; in the test filed under Rattus norvegicus [7], 59%; in the test filed under Rattus norvegicus [8], 76%. Further, the FBP with Rattus norvegicus [9] worked out at 0. The FPT in the test on Rattus norvegicus [10] is 0. For the same compound, the Ratio is 92 in the test filed under Rattus norvegicus [11] and 74 in the test listed under Rattus norvegicus [12].
